Laboratory results as given in ChEMBL document CHEMBL3243980, “Structural analogues of L-glutamic Acid gamma-(4-hydroxyanilide) and gamma-(3,4-dihydroxyanilde) as potential agents against melanoma” (1979).

tested on: B16; assay: Cytotoxicity against mouse B16 cells after 48 hrs; type: functional; conditions: B16, 48 h, read-out: ID50 (the source's name)
Method in brief: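 Moderately pigmented B16 murine melanoma cells grown as monolayers in McCoy's 5A medium plus 10% fetal calf serum, in exponential growth at assay. Drug added 24 h after plating, incubation continued another 48 h. Four dose levels tested in triplicate, generally 0.1–1.0 mM (0.01–0.1 mM for one compound); ID50 reported as mM, SD within ±10% of mean.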

Compound | IC50
N[C@@H](CCC(=O)Nc1ccc(O)cc1)C(=O)O | 100 µM
N[C@@H](CCC(=O)Nc1cccc(O)c1)C(=O)O | 1000 µM
N[C@@H](CCC(=O)Nc1ccc(O)c(O)c1)C(=O)O | 270 µM
COc1ccc(NC(=O)CC[C@H](N)C(=O)O)cc1 | > 1000 µM
N[C@@H](CCC(=O)Nc1ccc2c(c1)OCO2)C(=O)O | > 1000 µM
N[C@@H](CCC(=O)Nc1cc(O)ccc1O)C(=O)O | 51 µM
N[C@@H](CC(=O)Nc1ccc(O)cc1)C(=O)O | 310 µM
N[C@@H](CCC(=O)O)C(=O)Nc1ccc(O)cc1 | > 1000 µM
NCCCC(=O)Nc1ccc(O)cc1 | > 1000 µM
O=C(O)CCCC(=O)Nc1ccc(O)cc1 | > 1000 µM
O=C(CCCC(=O)Nc1ccc(O)cc1)Nc1ccc(O)cc1 | > 1000 µM
